Experiments:
Assay type in all cases: functional
[1] = system: RPMI-8226; assay: Growth inhibition of human RPMI8226 cells after 48 hrs by sulforhodamine B assay; conditions: RPMI-8226, 48 h
[2] = system: CCRF-CEM; assay: Growth inhibition of human CCRF-CEM cells after 48 hrs by sulforhodamine B assay
[3] = system: NCI-H522; assay: Growth inhibition of human NCI-H522 cells after 48 hrs by sulforhodamine B assay; conditions: NCI-H522, 48 h
[4] = system: OVCAR-5; assay: Growth inhibition of human OVCAR5 cells after 48 hrs by sulforhodamine B assay; conditions: OVCAR-5, 48 h
[5] = system: U-251; assay: Growth inhibition of human U251 cells after 48 hrs by sulforhodamine B assay; conditions: U-251, 48 h
[6] = system: SK-OV-3; assay: Growth inhibition of human SKOV3 cells after 48 hrs by sulforhodamine B assay; conditions: SK-OV-3, 48 h
[7] = system: HCT-15; assay: Growth inhibition of human HCT15 cells after 48 hrs by sulforhodamine B assay; conditions: HCT-15, 48 h
[8] = system: K562; assay: Growth inhibition of human K562 cells after 48 hrs by sulforhodamine B assay; conditions: K562, 48 h
[9] = system: NCI-H23; assay: Growth inhibition of human NCI-H23 cells after 48 hrs by sulforhodamine B assay; conditions: NCI-H23, 48 h
[10] = system: NCI-H322M; assay: Growth inhibition of human NCI-H322M cells after 48 hrs by sulforhodamine B assay
[11] = system: HL-60(TB); assay: Growth inhibition of human HL-60(TB) cells after 48 hrs by sulforhodamine B assay; conditions: HL-60, 48 h
Method in brief: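 Run in the NCI 60 cell-line screen as the full 5-dose assay that follows initial single-dose testing; GI50 is read from the dose series.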

[12] = system: HCC 2998; assay: Growth inhibition of human HCC2998 cells after 48 hrs by sulforhodamine B assay; conditions: HCC 2998, 48 h
[13] = system: NCI-H226; assay: Growth inhibition of human NCI-H226 cells after 48 hrs by sulforhodamine B assay; conditions: NCI-H226, 48 h
[14] = system: HOP-62; assay: Growth inhibition of human HOP62 cells after 48 hrs by sulforhodamine B assay; conditions: HOP-62, 48 h
[15] = system: HCT-116; assay: Growth inhibition of human HCT116 cells after 48 hrs by sulforhodamine B assay; conditions: HCT-116, 48 h
[16] = system: ACHN; assay: Growth inhibition of human ACHN cells after 48 hrs by sulforhodamine B assay
[17] = system: T47D; assay: Growth inhibition of human T47D cells after 48 hrs by sulforhodamine B assay
[18] = system: SNB-75; assay: Growth inhibition of human SNB75 cells after 48 hrs by sulforhodamine B assay; conditions: SNB-75, 48 h
[19] = system: SF-295; assay: Growth inhibition of human SF295 cells after 48 hrs by sulforhodamine B assay; conditions: SF-295, 48 h
[20] = system: KM12; assay: Growth inhibition of human KM12 cells after 48 hrs by sulforhodamine B assay; conditions: KM12, 48 h
[21] = system: BT-549; assay: Growth inhibition of human BT549 cells after 48 hrs by sulforhodamine B assay; conditions: BT-549, 48 h
[22] = system: NCI-H460; assay: Growth inhibition of human NCI-H460 cells after 48 hrs by sulforhodamine B assay; conditions: NCI-H460, 48 h
[23] = system: UO-31; assay: Growth inhibition of human UO31 cells after 48 hrs by sulforhodamine B assay; conditions: UO-31, 48 h
[24] = system: SW-620; assay: Growth inhibition of human SW620 cells after 48 hrs by sulforhodamine B assay; conditions: SW-620, 48 h
[25] = system: SF-268; assay: Growth inhibition of human SF268 cells after 48 hrs by sulforhodamine B assay; conditions: SF-268, 48 h
[26] = system: SK-MEL-28; assay: Growth inhibition of human SK-MEL-28 cells after 48 hrs by sulforhodamine B assay; conditions: SK-MEL-28, 48 h
[27] = Growth inhibition of human Hs 578T cells after 48 hrs by sulforhodamine B assay
[28] = system: RXF 393; assay: Growth inhibition of human RXF393 cells after 48 hrs by sulforhodamine B assay; conditions: RXF 393, 48 h
[29] = system: COLO 205; assay: Growth inhibition of human COLO205 cells after 48 hrs by sulforhodamine B assay; conditions: COLO 205, 48 h
[30] = system: A549; assay: Growth inhibition of human A549 cells after 48 hrs by sulforhodamine B assay; conditions: A549, 48 h
[31] = system: PC-3; assay: Growth inhibition of human PC3 cells after 48 hrs by sulforhodamine B assay; conditions: PC-3, 48 h
[32] = system: EKVX; assay: Growth inhibition of human EKVX cells after 48 hrs by sulforhodamine B assay
[33] = read-out: pLC50 (the source's name) (converted)

COc1cc(/C=C/c2cc(F)c3c(c2)C[C@@H]2C(C)(C)[C@H](O)CC[C@@]2(C)O3)cc(O)c1C/C=C(\C)CCC=C(C)C
GI50 [1]: 2.04 µM | LC50 [1]: > 100 µM | TGI ([1]; read-out: pTGI (converted)): 4.79 µM | GI50 [2]: 1.86 µM | LC50 [2]: > 100 µM | TGI ([2]; read-out: pTGI (converted)): 4.37 µM | GI50 [3]: 2.19 µM | LC50 [3]: 30.9 µM | TGI ([3]; read-out: pTGI (converted)): 6.92 µM | GI50 [4]: 19.1 µM | LC50 [4]: > 100 µM | TGI ([4]; read-out: pTGI (converted)): 70.8 µM | GI50 [5]: 2.04 µM | LC50 [5]: 15.8 µM | TGI ([5]; read-out: pTGI (converted)): 5.01 µM | GI50 [6]: 17 µM | LC50 [6]: 57.5 µM | TGI ([6]; read-out: pTGI (converted)): 30.9 µM | GI50 [7]: 12.3 µM | LC50 [7]: 66.1 µM | TGI ([7]; read-out: pTGI (converted)): 28.8 µM | GI50 [8]: 2.4 µM | LC50 [8]: > 100 µM | GI50 [9]: 2.09 µM | LC50 [9]: 20.9 µM | TGI ([9]; read-out: pTGI (converted)): 5.25 µM | GI50 [10]: 34.7 µM | LC50 [10]: > 100 µM | TGI ([10]; read-out: pTGI (converted)): > 100 µM | GI50 [11]: 1.82 µM | CC50 [11, 33]: > 100 µM | TGI ([11]; read-out: pTGI (converted)): 5.5 µM | GI50 [12]: 12.9 µM | LC50 [12]: 56.2 µM | TGI ([12]; read-out: pTGI (converted)): 26.9 µM | GI50 [13]: 18.6 µM | LC50 [13]: > 100 µM | TGI ([13]; read-out: pTGI (converted)): 45.7 µM | GI50 [14]: 7.41 µM | LC50 [14]: 44.7 µM | TGI ([14]; read-out: pTGI (converted)): 20 µM | GI50 [15]: 2.45 µM | LC50 [15]: 20.4 µM | TGI ([15]; read-out: pTGI (converted)): 6.03 µM | GI50 [16]: 11.7 µM | LC50 [16]: 58.9 µM | TGI ([16]; read-out: pTGI (converted)): 26.3 µM | GI50 [17]: 12.3 µM | LC50 [17]: 77.6 µM | TGI ([17]; read-out: pTGI (converted)): 30.9 µM | GI50 [18]: 2.95 µM | LC50 [18]: 37.2 µM | TGI ([18]; read-out: pTGI (converted)): 13.8 µM | LC50 [19]: 69.2 µM | GI50 ([19]; read-out: GI50): 5.01 µM | GI50 ([19]; read-out: pGI50 (converted)): 5.01 µM | TGI ([19]; read-out: pTGI (converted)): 21.4 µM | GI50 [20]: 1.91 µM | LC50 [20]: 8.32 µM | TGI ([20]; read-out: pTGI (converted)): 3.98 µM | GI50 [21]: 9.12 µM | LC50 [21]: > 100 µM | TGI ([21]; read-out: pTGI (converted)): 37.2 µM | GI50 [22]: 1.86 µM | LC50 (concentration killing 50% of cells) [22]: 6.76 µM | TGI ([22]; read-out: pTGI (converted)): 3.55 µM | GI50 [23]: 2.51 µM | LC50 [23]: 27.5 µM | TGI ([23]; read-out: pTGI (converted)): 6.46 µM | GI50 [24]: 3.02 µM | LC50 [24]: 33.1 µM | TGI ([24]; read-out: pTGI (converted)): 9.12 µM | GI50 [25]: 10.5 µM | LC50 [25]: 63.1 µM | TGI ([25]; read-out: pTGI (converted)): 25.7 µM | GI50 [26]: 12 µM | CC50 [26, 33]: 56.2 µM | TGI ([26]; read-out: pTGI (converted)): 25.7 µM | GI50 [27]: 8.71 µM | CC50 [27, 33]: > 100 µM | TGI ([27]; read-out: pTGI (converted)): > 100 µM | GI50 [28]: 1.82 µM | LC50 (50% lethal concentration) [28]: 10 µM | TGI ([28]; read-out: pTGI (converted)): 4.27 µM | GI50 [29]: 12 µM | LC50 [29]: 55 µM | TGI ([29]; read-out: pTGI (converted)): 25.7 µM | LC50 [30]: 15.8 µM | GI50 ([30]; read-out: GI50): 2.14 µM | GI50 ([30]; read-out: pGI50 (converted)): 2.14 µM | TGI ([30]; read-out: pTGI (converted)): 4.9 µM | GI50 [31]: 5.13 µM | CC50 [31, 33]: > 100 µM | TGI ([31]; read-out: pTGI (converted)): 25.1 µM | GI50 [32]: 11.7 µM | LC50 (50% lethal concentration) [32]: 91.2 µM | TGI ([32]; read-out: pTGI (converted)): 33.1 µM

From ChEMBL document CHEMBL1926642, “Relevance of the C-5 position to schweinfurthin induced cytotoxicity” (2011)
